Published values from different studies.
Protocols differ between the studies behind these lines.
Target: Adenosine receptor A1 (ADORA1, Homo sapiens, UniProt P30542)
One construct used (P30542 1-326): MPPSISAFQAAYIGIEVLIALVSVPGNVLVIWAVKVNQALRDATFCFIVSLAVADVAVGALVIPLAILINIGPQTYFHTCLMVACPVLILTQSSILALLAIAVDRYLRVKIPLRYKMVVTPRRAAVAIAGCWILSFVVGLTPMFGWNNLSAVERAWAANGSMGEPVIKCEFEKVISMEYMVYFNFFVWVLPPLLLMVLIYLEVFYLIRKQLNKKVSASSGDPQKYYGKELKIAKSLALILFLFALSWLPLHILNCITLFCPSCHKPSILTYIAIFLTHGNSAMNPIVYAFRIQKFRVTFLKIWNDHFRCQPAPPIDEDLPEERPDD

O[C@@H]1[C@H](O)CO[C@H]1n1cnc2c(NCc3cccc(F)c3)ncnc21  inhibition (ligand displacement, radioligand; 10 µM, cell membranes): 16%
O=C1N=C(N2CCCCN2)S/C1=C\c1ccc(F)cc1O  inhibition (ligand displacement, radioligand; 10 µM): < 10%
CNc1nc(Cl)nc2c1ncn2[C@@H]1OC[C@@H](O)[C@H]1O  inhibition (ligand displacement, radioligand; 10 µM, cell membranes): < 10%
O=C(Nc1ccc(S(=O)(=O)N2CCC(Cl)CC2)cc1)c1ccc([N+](=O)[O-])o1  inhibition (ligand displacement, radioligand; 10 µM): 12%
CNC(=O)[C@@]12C[C@@H]1[C@@H](n1cnc3c(NC)nc(C#C[c-]4cccc4)nc31)[C@H](O)[C@@H]2O.[Fe+2].c1cc[cH-]c1  inhibition (ligand displacement, radioligand; 10 µM, cell membranes): 25%
C=CN1CCCn2c1nc1c2c(=O)n(C)c(=O)n1C  inhibition (ligand displacement, radioligand; 10 µM, cell membranes): 21%
CNc1ncnc2c1ncn2[C@@H]1OC[C@@H](O)[C@H]1O  inhibition (ligand displacement, radioligand; 10 µM, cell membranes): < 10%
O=C(c1ccc(Cl)cc1)N(Cc1ccccc1)C1CCCCC1  inhibition (cell-free assay; 10 µM): 1.7%
Ic1cccc2cnccc12  inhibition (ligand displacement, radioligand; 10 µM): -5%
Oc1cccc(Nc2nc(-c3ccc(F)cc3F)cs2)c1  inhibition (cell-free assay; 10 µM): 46.5%
Cn1c(=O)[nH]c2nc[nH]c2c1=O  inhibition (ligand displacement, radioligand; 30 µM, cell membranes): 78%
